What was measured:
Details in all cases: stereoisomer not certain
OR4M2 (Homo sapiens) = OR4M2 (Homo sapiens) (UniProt Q8NGB6)
Method in brief: (§1)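 Assay methods differ from source to source, frequently being transient luciferase assays in mammalian cell lines. For each receptor–molecule pair, the label responsive (active) applies when the original authors judged the measured signal statistically different from baseline, and non-responsive (inactive) applies otherwise.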

OR4M2B (Homo sapiens) = OR4M2B (Homo sapiens) (UniProt A0A0X1KG70)
OR4M2B (Homo sapiens), sequence (A0A0X1KG70 whole entry): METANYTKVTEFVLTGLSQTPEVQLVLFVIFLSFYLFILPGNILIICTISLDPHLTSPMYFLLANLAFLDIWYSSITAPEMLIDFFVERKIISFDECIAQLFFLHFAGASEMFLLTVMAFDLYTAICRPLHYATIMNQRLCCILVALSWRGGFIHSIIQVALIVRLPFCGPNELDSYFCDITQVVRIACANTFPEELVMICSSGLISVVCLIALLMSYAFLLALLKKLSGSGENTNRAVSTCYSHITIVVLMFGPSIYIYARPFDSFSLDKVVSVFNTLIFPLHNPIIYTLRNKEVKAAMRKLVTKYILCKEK
Method in brief: as §1

OR4N2 (Homo sapiens) = OR4N2 (Homo sapiens) (UniProt Q8NGD1)
OR4N2 (Homo sapiens), sequence (Q8NGD1 whole entry): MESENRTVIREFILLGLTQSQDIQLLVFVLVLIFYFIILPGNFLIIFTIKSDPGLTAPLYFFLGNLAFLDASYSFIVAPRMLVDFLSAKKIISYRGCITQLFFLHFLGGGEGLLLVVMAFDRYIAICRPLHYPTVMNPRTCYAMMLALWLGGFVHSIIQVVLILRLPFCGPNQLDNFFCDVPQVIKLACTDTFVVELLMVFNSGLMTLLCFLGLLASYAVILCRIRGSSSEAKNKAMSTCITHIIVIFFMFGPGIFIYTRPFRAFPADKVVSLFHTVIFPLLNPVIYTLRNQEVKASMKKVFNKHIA
Method in brief: as §1

OR4N4 (Homo sapiens) = OR4N4 (Homo sapiens) (UniProt Q8N0Y3)
OR4N4 (Homo sapiens), sequence (Q8N0Y3 whole entry): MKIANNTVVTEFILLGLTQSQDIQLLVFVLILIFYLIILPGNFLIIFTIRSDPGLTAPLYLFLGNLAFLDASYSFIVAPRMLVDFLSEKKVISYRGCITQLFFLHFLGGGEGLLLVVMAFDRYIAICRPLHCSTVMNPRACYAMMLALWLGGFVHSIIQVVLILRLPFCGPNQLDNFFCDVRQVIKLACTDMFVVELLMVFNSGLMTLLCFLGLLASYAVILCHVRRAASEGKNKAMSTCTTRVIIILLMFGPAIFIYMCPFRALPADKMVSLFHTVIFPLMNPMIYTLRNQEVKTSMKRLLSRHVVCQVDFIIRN
Method in brief: as §1

OR4N4C (Homo sapiens) = OR4N4C (Homo sapiens) (UniProt A0A096LPK9)
OR4N4C (Homo sapiens), sequence (A0A096LPK9 whole entry): as the sequence (Q8N0Y3 whole entry) above, with M259I counted along it
Method in brief: as §1

OR4N5 (Homo sapiens) = OR4N5 (Homo sapiens) (UniProt Q8IXE1)
OR4N5 (Homo sapiens), sequence (Q8IXE1 whole entry): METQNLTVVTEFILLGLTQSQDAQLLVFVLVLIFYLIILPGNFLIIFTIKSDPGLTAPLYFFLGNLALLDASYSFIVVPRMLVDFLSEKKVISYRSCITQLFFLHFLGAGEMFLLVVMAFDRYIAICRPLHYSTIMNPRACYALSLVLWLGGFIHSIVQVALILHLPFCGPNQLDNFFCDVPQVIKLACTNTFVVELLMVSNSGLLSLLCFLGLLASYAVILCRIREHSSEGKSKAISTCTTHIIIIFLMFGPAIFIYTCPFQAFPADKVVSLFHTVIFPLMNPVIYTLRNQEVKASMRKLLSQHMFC
Method in brief: as §1

OR4P4 (Homo sapiens) = OR4P4 (Homo sapiens) (UniProt Q8NGL7)
OR4P4 (Homo sapiens), sequence (Q8NGL7 whole entry): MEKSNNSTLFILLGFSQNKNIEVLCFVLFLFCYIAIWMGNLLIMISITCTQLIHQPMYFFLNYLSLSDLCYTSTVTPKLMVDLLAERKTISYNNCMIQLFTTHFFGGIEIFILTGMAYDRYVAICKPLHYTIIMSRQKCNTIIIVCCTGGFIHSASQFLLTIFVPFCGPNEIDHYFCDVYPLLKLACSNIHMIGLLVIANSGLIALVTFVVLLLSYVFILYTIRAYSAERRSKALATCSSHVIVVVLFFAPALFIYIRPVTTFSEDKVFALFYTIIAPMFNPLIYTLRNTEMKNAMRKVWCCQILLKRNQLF
Method in brief: as §1

OR4Q2 (Homo sapiens) = OR4Q2 (Homo sapiens) (UniProt P0C623)
OR4Q2 (Homo sapiens), sequence (P0C623 as listed by the source): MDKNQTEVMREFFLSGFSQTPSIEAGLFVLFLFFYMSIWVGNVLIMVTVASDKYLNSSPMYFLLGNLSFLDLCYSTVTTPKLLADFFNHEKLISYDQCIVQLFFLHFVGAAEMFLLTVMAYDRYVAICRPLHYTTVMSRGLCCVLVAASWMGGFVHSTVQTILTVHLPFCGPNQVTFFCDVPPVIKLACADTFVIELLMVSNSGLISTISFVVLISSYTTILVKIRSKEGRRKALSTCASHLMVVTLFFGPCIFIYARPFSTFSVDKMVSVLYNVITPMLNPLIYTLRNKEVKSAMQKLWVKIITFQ
Method in brief: as §1

OR4Q3 (Homo sapiens) = target: T1, OR4Q3 (Homo sapiens) (UniProt Q8NH05)
T1 sequence (whole entry): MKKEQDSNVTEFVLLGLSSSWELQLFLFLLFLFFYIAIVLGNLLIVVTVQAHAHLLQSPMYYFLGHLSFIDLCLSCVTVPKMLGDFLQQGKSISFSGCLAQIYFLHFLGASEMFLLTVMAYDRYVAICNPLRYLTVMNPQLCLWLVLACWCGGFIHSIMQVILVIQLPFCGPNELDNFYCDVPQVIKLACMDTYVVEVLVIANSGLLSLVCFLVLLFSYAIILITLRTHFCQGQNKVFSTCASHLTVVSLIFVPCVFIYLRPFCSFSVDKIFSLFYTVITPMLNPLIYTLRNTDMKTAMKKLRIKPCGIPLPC
Method in brief: as §1

OR4S1 (Homo sapiens) = OR4S1 (Homo sapiens) (UniProt Q8NGB4)
OR4S1 (Homo sapiens), sequence (Q8NGB4 whole entry): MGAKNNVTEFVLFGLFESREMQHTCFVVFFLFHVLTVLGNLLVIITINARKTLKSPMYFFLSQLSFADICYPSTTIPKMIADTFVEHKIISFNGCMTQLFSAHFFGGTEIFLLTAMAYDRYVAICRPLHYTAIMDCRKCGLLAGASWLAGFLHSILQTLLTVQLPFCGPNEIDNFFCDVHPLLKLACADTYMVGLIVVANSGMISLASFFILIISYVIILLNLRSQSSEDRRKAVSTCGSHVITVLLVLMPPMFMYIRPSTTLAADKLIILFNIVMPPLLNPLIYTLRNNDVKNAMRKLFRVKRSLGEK
Method in brief: as §1

OR4S2 (Homo sapiens) = OR4S2 (Homo sapiens) (UniProt Q8NH73)
OR4S2 (Homo sapiens), sequence (Q8NH73 whole entry): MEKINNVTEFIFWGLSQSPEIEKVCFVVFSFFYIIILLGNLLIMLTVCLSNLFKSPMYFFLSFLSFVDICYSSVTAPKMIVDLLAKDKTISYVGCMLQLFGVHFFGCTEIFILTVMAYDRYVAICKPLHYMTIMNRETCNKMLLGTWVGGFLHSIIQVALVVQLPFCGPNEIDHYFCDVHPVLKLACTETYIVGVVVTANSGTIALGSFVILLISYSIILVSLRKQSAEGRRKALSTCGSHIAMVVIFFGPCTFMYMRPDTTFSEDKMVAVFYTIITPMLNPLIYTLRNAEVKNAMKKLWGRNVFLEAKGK
Method in brief: as §1

OR4X1 (Homo sapiens) = OR4X1 (Homo sapiens) (UniProt Q8NH49)
OR4X1 (Homo sapiens), sequence (Q8NH49 whole entry): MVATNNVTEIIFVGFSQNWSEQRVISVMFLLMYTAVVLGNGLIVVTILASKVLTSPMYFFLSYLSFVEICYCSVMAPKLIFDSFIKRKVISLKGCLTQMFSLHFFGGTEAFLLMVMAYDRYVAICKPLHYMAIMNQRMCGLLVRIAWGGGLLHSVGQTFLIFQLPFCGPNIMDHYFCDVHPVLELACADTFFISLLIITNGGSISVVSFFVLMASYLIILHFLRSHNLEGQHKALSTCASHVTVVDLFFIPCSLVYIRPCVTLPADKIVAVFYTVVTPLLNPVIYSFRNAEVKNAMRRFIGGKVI
Method in brief: as §1

OR4X2 (Homo sapiens) = OR4X2 (Homo sapiens) (UniProt Q8NGF9)
OR4X2 (Homo sapiens), sequence (Q8NGF9 whole entry): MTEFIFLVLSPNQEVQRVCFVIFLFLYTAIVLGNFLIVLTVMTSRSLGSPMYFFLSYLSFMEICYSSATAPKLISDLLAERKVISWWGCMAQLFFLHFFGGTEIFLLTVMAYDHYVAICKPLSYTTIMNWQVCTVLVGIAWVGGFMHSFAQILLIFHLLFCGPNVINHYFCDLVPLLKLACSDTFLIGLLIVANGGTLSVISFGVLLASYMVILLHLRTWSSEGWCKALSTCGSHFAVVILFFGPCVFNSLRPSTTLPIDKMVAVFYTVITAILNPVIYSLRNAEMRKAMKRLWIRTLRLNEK
Method in brief: as §1

OR51A2 (Homo sapiens) = OR51A2 (Homo sapiens) (UniProt Q8NGJ7)
OR51A2 (Homo sapiens), sequence (Q8NGJ7 whole entry): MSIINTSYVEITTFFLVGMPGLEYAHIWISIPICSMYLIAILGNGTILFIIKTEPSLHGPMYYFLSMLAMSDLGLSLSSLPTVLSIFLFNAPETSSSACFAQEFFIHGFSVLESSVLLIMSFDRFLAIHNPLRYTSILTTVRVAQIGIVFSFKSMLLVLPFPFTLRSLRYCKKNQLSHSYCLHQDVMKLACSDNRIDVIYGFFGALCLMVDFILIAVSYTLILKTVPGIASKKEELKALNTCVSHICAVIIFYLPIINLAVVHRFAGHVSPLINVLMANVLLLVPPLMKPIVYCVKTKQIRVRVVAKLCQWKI
Method in brief: as §1

OR4M1 H277N V279L L284H = tested on: OR4M1 H277N V279L L284H
Method in brief: as §1

OR4N2 A57V I76T = tested on: OR4N2 A57V I76T
Method in brief: as §1

OR4N2 R260C F279L R290H = tested on: OR4N2 R260C F279L R290H
Method in brief: as §1

OR4N2 = tested on: OR4N2
OR4N2, sequence (as listed by the source): as the sequence (Q8NGD1 whole entry) above, with I76T counted along it
Method in brief: as §1

OR4Q3 T135A = tested on: OR4Q3 T135A
OR4Q3 T135A, sequence (as listed by the source, stated change not applied): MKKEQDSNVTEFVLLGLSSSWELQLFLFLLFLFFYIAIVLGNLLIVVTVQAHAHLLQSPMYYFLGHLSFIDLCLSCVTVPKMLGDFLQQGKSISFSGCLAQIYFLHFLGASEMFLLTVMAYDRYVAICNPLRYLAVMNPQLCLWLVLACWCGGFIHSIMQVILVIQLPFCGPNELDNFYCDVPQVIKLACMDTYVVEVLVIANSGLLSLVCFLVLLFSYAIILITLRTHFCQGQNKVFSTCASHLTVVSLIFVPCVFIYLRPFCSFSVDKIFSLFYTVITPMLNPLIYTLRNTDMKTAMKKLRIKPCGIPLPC
Method in brief: as §1

OR4Q3 = tested on: OR4Q3
OR4Q3, sequence (as listed by the source): as the sequence (as listed by the source, stated change not applied) above, with A135T, F238L counted along it
Method in brief: as §1

OR4M2 (Homo sapiens), sequence (Q8NGB6 whole entry): as the sequence (A0A0X1KG70 whole entry) above, with E96G, L225F, V239M, H284R counted along it

SMILES	odorant receptor agonist call (OR4M2 (Homo sapiens))	odorant receptor agonist call (OR4M2B (Homo sapiens))	odorant receptor agonist call (OR4N2 (Homo sapiens))	odorant receptor agonist call (OR4N4 (Homo sapiens))	odorant receptor agonist call (OR4N4C (Homo sapiens))	odorant receptor agonist call (OR4N5 (Homo sapiens))	odorant receptor agonist call (OR4P4 (Homo sapiens))	odorant receptor agonist call (OR4Q2 (Homo sapiens))	odorant receptor agonist call (OR4Q3 (Homo sapiens))	odorant receptor agonist call (OR4S1 (Homo sapiens))	odorant receptor agonist call (OR4S2 (Homo sapiens))	odorant receptor agonist call (OR4X1 (Homo sapiens))	odorant receptor agonist call (OR4X2 (Homo sapiens))	odorant receptor agonist call (OR51A2 (Homo sapiens))	odorant receptor agonist call (OR4M1 H277N V279L L284H)	odorant receptor agonist call (OR4N2 A57V I76T)	odorant receptor agonist call (OR4N2 R260C F279L R290H)	odorant receptor agonist call (OR4N2)	odorant receptor agonist call (OR4Q3 T135A)	odorant receptor agonist call (OR4Q3)
Cc1c([N+](=O)[O-])c(C)c([N+](=O)[O-])c(C(C)(C)C)c1[N+](=O)[O-]	inactive	inactive	inactive	inactive	inactive	inactive	inactive	inactive	inactive	inactive	inactive	inactive	inactive	inactive						
C=CCOC(=O)Cc1ccccc1	inactive		inactive	inactive		inactive	inactive		inactive	inactive	inactive	inactive	inactive	inactive	inactive	inactive	inactive	inactive	inactive	
CCCCOC(=O)c1ccccc1N									active											inactive
